According to ChEMBL document CHEMBL4152384, “Pyrtriazoles, a Novel Class of Store-Operated Calcium Entry Modulators: Discovery, Biological Profiling, and in Vivo Proof-of-Concept Efficacy in Acute Pancreatitis” (J Med Chem, 2018):
Active and inactive are the calls of the source. No cut-off for these calls is given here.

Columns and labels:
[1] = Drug metabolism in CD1 mouse liver microsomes assessed as ester group hydrolysis at 50 uM after 60 mins in absence of NADPH/UDPGA; assay type: ADME, microsome; conditions: 1 h
[2] = system: voltage-gated calcium channel (Mus musculus); assay: Antagonist activity at voltage-gated calcium channels in C57/BL6 mouse cerebellar granule cells assessed as inhibition of KCl-induced voltage dependent calcium entry at 10 uM by fura-2-based assay
[3] = system: Mus musculus; assay: Acute toxicity in CD1 mouse assessed as histological alterations in heart at 40 mg/kg, ip administered as single dose for 14 days; assay type: organism-based; conditions: in vivo, 336 h
[4] = molecular target: Short transient receptor potential channel 1 & 3/Stromal interaction molecule 1/Calcium release-activated calcium channel protein 1 (Homo sapiens, UniProt P48995+Q13507+Q13586+Q96D31); assay: Modulation of TRPC1/TRPC3/STIM1/Orai1 in HEK cells assessed as induction of store-operated calcium entry by measuring residual activity preincubated for 30 mins followed by tBhQ-mediated Ca2+ depletion and Ca2+ re-addition to extracellular solution measured for 600 secs by Fluo-4 AM-based fluorometric assay relative to control; assay type: cell-based
Chain of Short transient receptor potential channel 1 & 3/Stromal interaction molecule 1/Calcium release-activated calcium channel protein 1 (Q96D31 whole entry): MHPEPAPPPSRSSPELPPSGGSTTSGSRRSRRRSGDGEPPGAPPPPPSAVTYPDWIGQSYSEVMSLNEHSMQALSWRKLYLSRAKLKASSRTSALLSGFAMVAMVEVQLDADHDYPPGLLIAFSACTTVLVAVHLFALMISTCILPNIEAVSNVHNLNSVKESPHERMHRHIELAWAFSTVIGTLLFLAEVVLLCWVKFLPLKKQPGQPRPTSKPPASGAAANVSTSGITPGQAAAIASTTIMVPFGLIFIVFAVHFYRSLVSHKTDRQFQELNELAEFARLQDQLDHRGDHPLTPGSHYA
Chain of Short transient receptor potential channel 1 & 3/Stromal interaction molecule 1/Calcium release-activated calcium channel protein 1 (Q13507 whole entry): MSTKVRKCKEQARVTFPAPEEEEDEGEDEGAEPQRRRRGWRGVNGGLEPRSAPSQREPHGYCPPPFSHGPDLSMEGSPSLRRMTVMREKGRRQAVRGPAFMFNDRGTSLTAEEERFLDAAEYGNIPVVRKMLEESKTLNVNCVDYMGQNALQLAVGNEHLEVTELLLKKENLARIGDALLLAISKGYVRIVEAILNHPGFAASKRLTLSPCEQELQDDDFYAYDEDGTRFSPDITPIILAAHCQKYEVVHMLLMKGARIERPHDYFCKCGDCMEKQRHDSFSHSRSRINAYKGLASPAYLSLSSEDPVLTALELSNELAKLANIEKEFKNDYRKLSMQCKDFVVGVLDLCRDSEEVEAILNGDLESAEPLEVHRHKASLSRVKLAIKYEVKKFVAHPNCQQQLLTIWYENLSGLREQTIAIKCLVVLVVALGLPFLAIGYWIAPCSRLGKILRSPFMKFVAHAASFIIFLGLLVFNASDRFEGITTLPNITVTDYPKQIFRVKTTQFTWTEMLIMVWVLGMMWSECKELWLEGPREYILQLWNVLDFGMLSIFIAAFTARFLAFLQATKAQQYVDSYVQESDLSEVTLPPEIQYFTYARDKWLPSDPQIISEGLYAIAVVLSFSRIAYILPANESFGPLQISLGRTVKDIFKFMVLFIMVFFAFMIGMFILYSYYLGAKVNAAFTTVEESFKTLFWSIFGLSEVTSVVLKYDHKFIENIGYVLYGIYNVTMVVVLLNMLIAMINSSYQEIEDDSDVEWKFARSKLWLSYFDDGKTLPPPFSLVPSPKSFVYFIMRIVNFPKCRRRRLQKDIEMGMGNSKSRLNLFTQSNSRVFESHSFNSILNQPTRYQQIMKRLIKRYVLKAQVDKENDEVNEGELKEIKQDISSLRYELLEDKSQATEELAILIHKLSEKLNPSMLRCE
Chain of Short transient receptor potential channel 1 & 3/Stromal interaction molecule 1/Calcium release-activated calcium channel protein 1 (Q13586 whole entry): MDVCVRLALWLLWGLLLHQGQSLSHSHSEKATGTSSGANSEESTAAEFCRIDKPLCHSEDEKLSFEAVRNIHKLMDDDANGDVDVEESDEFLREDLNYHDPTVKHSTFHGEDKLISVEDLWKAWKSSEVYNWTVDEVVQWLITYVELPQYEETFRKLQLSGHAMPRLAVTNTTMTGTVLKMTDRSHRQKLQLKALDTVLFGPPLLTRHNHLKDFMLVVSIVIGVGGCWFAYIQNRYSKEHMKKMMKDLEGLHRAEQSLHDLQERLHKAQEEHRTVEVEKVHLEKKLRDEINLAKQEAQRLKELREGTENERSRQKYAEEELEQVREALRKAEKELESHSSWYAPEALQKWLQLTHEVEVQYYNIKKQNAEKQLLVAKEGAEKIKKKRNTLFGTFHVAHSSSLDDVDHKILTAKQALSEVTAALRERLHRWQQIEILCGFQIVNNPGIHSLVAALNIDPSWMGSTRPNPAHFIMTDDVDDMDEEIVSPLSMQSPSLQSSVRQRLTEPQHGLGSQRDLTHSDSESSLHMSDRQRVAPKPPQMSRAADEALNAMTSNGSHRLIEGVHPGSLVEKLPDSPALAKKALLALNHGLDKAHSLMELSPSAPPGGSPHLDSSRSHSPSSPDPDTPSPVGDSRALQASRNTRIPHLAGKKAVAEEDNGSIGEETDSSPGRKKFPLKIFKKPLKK
Chain of Short transient receptor potential channel 1 & 3/Stromal interaction molecule 1/Calcium release-activated calcium channel protein 1 (P48995 whole entry): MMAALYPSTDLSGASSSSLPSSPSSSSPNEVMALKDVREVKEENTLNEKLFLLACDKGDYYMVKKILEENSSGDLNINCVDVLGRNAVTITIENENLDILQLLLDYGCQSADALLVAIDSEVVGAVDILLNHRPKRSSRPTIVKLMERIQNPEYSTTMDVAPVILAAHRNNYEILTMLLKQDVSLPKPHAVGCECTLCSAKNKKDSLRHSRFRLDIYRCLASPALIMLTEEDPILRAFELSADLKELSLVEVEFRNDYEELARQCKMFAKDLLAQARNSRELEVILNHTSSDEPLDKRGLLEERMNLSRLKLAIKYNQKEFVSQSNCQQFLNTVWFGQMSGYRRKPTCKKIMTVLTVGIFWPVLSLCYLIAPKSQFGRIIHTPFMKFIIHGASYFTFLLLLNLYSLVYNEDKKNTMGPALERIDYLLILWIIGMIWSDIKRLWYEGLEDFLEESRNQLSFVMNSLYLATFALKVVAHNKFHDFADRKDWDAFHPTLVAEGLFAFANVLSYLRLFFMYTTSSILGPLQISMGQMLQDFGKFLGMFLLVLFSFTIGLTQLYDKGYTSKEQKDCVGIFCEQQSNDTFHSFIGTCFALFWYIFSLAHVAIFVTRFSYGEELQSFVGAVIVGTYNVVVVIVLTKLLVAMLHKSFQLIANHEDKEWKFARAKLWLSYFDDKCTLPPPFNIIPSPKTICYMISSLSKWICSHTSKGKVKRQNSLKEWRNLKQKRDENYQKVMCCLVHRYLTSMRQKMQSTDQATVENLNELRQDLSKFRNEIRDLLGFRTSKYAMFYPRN

[5] = system: voltage-gated calcium channel (Mus musculus); assay: Antagonist activity at voltage-gated calcium channels in C57/BL6 mouse cerebellar granule cells assessed as inhibition of KCl-induced voltage dependent calcium entry at 10 uM by fura-2-based assay; remark: listed apart in the source
[6] = system: Mus musculus; assay: Protection against cerulein-induced pancreatitis in CD1 mouse assessed as reduction in neutrophil infiltration at 40 mg/kg, ip administered at 30 and 150 mins post first cerulein addition by myeloperoxidase staining based spectrophotometry; assay type: functional, organism-based
[7] = system: Mus musculus; assay: Volume of distribution in ip dosed CD1 mouse by LC-ESI-MS analysis; assay type: ADME, organism-based; conditions: in vivo
[8] = Plasma concentration in ip dosed CD1 mouse by LC-ESI-MS analysis; assay type: ADME, organism-based; conditions: in vivo
[9] = system: Mus musculus; assay: Acute toxicity in CD1 mouse assessed as signs of distress at 40 mg/kg, ip administered as single dose for 14 days; assay type: organism-based; conditions: in vivo, 336 h
[10] = Cmax in ip dosed CD1 mouse after 1 hr by LC-ESI-MS analysis; assay type: ADME, organism-based; parameters: route intraperitoneal; conditions: in vivo
[11] = molecular target: Short transient receptor potential channel 1 & 3/Stromal interaction molecule 1/Calcium release-activated calcium channel protein 1 (Homo sapiens) (UniProt Q96D31+Q13507+Q13586+P48995); assay: Modulation of TRPC1/TRPC3/STIM1/Orai1 in HEK cells assessed as induction of store-operated calcium entry by measuring residual activity at 10 uM preincubated for 30 mins followed by tBhQ-mediated Ca2+ depletion and Ca2+ re-addition to extracellular solution measured for 600 secs by Fluo-4 AM-based fluorometric assay relative to control; assay type: cell-based
Chain of Short transient receptor potential channel 1 & 3/Stromal interaction molecule 1/Calcium release-activated calcium channel protein 1 (Homo sapiens) (P48995 whole entry partner): as the sequence (P48995 whole entry) above
Chain of Short transient receptor potential channel 1 & 3/Stromal interaction molecule 1/Calcium release-activated calcium channel protein 1 (Homo sapiens) (Q13507 whole entry partner): as the sequence (Q13507 whole entry) above
Chain of Short transient receptor potential channel 1 & 3/Stromal interaction molecule 1/Calcium release-activated calcium channel protein 1 (Homo sapiens) (Q13586 23-685 partner limits assumed): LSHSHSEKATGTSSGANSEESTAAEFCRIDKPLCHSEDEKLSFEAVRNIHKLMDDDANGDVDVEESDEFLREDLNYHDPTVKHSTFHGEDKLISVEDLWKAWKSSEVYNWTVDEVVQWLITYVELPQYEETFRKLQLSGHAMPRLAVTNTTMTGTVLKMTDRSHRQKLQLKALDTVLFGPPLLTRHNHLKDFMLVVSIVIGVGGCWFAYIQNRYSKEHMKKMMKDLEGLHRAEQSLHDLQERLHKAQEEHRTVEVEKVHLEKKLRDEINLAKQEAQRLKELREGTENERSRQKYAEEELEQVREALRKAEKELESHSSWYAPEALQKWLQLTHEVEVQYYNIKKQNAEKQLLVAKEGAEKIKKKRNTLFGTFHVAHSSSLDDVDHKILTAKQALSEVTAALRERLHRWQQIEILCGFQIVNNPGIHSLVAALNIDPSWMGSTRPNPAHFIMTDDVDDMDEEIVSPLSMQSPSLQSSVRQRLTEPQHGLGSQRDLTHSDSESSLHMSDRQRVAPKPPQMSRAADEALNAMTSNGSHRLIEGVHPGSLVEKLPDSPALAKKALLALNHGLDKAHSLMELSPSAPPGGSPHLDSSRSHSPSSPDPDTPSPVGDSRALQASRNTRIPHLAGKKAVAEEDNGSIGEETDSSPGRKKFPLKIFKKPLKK
Chain of Short transient receptor potential channel 1 & 3/Stromal interaction molecule 1/Calcium release-activated calcium channel protein 1 (Homo sapiens) (Q96D31 whole entry): as the sequence (Q96D31 whole entry) above

[12] = Drug metabolism in CD1 mouse liver microsomes assessed as 3-(1-(4-(4-((Pentan-2-yloxy)carbonyl)-5-(trifluoromethyl)-1H-pyrazol-1-yl)-phenyl)-1H-1,2,3-triazol-4-yl)benzoic Acid metabolite formation at 50 uM after 60 mins by mass spectroscopic analysis; assay type: ADME, microsome
[13] = Metabolic stability in CD1 mouse plasma assessed as residual compound level at 50 uM after 30 mins by LC-UV analysis; assay type: ADME, cell-free; conditions: read-out: Stability
Summary of the method: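 Compounds incubated in mouse plasma for 30 min; percentage of residual substrate determined.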

[14] = Drug metabolism in CD1 mouse liver microsomes assessed as 1-(4-(4-(3-Carboxyphenyl)-1H-1,2,3-triazol-1-yl)phenyl)-5-(trifluoromethyl)-1H-pyrazole-4-carboxylic Acid metabolite formation at 50 uM after 60 mins by mass spectroscopic analysis; assay type: ADME, microsome
[15] = system: Mus musculus; assay: Protection against cerulein-induced pancreatitis in CD1 mouse assessed as reduction in pancreatic inflammation at 40 mg/kg, ip administered at 30 and 150 mins post first cerulein addition by hematoxylin and eosin staining based microscopy; assay type: functional, organism-based
[16] = Drug metabolism in CD1 mouse liver microsomes assessed as ester group hydrolysis at 50 uM after 60 mins in presence of NADPH/UDPGA; assay type: ADME, microsome; conditions: 1 h
[17] = system: Mus musculus; assay: Acute toxicity in CD1 mouse assessed as histological alterations in liver at 40 mg/kg, ip administered as single dose for 14 days; assay type: organism-based; conditions: in vivo, 336 h
[18] = system: Mus musculus; assay: Acute toxicity in CD1 mouse assessed as histological alterations in lung at 40 mg/kg, ip administered as single dose for 14 days; assay type: organism-based; conditions: in vivo, 336 h
[19] = system: Mus musculus; assay: Protection against cerulein-induced pancreatitis in CD1 mouse assessed as reduction in pancreatic edema at 40 mg/kg, ip administered at 30 and 150 mins post first cerulein addition by hematoxylin and eosin staining based microscopy; assay type: functional, organism-based
[20] = system: Mus musculus; assay: Acute toxicity in CD1 mouse assessed as histological alterations in ileum at 40 mg/kg, ip administered as single dose for 14 days; assay type: organism-based; conditions: in vivo, 336 h
[21] = Half life in ip dosed CD1 mouse by LC-ESI-MS analysis; assay type: ADME, organism-based; conditions: in vivo
[22] = Metabolic stability in CD1 mouse liver S9 fraction assessed as residual compound level at 50 uM after 1 hr; assay type: ADME, subcellular; conditions: read-out: Stability
Summary of the method: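 Hydrolytic stability measured in mouse liver S9 fraction; residual substrate quantified after 1 h incubation.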

[23] = Clearance in ip dosed CD1 mouse by LC-ESI-MS analysis; assay type: ADME, organism-based; conditions: in vivo
[24] = system: Mus musculus; assay: Acute toxicity in CD1 mouse assessed as mortality at 40 mg/kg, ip administered as single dose for 14 days; assay type: organism-based; conditions: in vivo, 336 h
[25] = Cytotoxicity against HEK cells assessed as cell viability at 10 uM by MTT assay relative to control; assay type: cell-based; conditions: human, read-out: Activity
Summary of the method: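 Hek cells treated 24 h with compound at 10 μM; viability determined by MTT assay.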

[26] = system: Mus musculus; assay: Acute toxicity in CD1 mouse assessed as histological alterations in brain at 40 mg/kg, ip administered as single dose for 14 days; assay type: organism-based; conditions: in vivo, 336 h
[27] = system: Mus musculus; assay: Acute toxicity in CD1 mouse assessed as histological alterations in kidney at 40 mg/kg, ip administered as single dose for 14 days; assay type: organism-based; conditions: in vivo, 336 h
[28] = molecular target: Transient receptor potential cation channel subfamily V member 1 (Homo sapiens) (UniProt Q8NER1); assay: Antagonist activity at TRPV1 (unknown origin) expressed in HEK cells assessed as inhibition of capsaicin-induced calcium increase at 10 uM by fura-2-based assay; assay type: cell-based
Chain of Transient receptor potential cation channel subfamily V member 1 (Homo sapiens) (Q8NER1 whole entry): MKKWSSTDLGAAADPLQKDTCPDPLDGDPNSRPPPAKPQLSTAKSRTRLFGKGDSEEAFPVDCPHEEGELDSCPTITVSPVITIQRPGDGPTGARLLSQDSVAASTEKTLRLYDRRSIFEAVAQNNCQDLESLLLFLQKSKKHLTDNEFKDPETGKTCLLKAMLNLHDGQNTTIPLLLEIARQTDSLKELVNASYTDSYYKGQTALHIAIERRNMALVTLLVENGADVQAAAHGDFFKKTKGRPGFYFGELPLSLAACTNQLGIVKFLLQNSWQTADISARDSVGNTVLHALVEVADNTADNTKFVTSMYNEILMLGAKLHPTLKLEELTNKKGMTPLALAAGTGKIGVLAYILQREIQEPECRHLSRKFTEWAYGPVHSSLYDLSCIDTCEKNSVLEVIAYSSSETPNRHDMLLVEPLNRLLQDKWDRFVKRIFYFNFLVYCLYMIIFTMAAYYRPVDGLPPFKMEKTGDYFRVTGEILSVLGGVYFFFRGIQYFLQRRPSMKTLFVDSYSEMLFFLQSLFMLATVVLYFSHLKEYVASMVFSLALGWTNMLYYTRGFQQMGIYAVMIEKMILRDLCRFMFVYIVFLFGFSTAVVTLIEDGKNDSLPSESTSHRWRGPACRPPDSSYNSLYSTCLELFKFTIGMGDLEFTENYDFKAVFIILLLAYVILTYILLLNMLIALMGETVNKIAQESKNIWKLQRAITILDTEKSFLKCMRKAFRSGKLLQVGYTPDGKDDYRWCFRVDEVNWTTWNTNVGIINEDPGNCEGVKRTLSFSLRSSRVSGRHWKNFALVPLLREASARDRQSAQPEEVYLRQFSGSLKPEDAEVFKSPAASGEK
Summary of the method: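 TRPV1-overexpressing Hek cells; calcium rise evoked by capsaicin (100 nM), test compounds at 10 μM; peak amplitude read out; mean ± SEM of 600 cells from 30 plates on four separate experimental days.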

[29] = system: Mus musculus; assay: Acute toxicity in CD1 mouse assessed as histological alterations in stomach at 40 mg/kg, ip administered as single dose for 14 days; assay type: organism-based; conditions: in vivo, 336 h
[30] = system: Mus musculus; assay: Acute toxicity in CD1 mouse assessed as effect on body weight at 40 mg/kg, ip administered as single dose for 14 days; assay type: organism-based; conditions: in vivo, 336 h
[31] = molecular target: Transient receptor potential cation channel subfamily M member 8 (Homo sapiens) (UniProt Q7Z2W7); assay: Antagonist activity at TRPM8 (unknown origin) expressed in HEK cells assessed as inhibition of menthol -mediated calcium increase at 10 uM by fura-2-based assay; assay type: cell-based
Summary of the method: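 TRPM8-overexpressing Hek cells; calcium rise evoked by menthol (100 μM), test compounds at 10 μM; peak amplitude read out; mean ± SEM of 600 cells from 30 plates on four separate experimental days.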

CCCC(C)OC(=O)c1cnn(-c2ccc(-n3cc(-c4cccc(C(=O)O)c4)nn3)cc2)c1C(F)(F)F (stereo unspecified)
Drug metabolism [1]: Metabolite_Detected
inhibition [2]: inactive
Activity [3]: Non-Toxic
IC50 [4]: 4.4 µM
inhibition [5]: inactive
Activity [6]: Active
Vd [7]: 32 L/kg
concentration [8]: 1.2 µM
Activity [9]: Non-Toxic
Cmax [10]: 0.64 µg/mL
Activity [11]: 17.5%
Drug metabolism [12]: Metabolite_Detected
remaining at 0.5 h, 50 µM [13]: 97.8%
Drug metabolism [14]: Metabolite_Notdetected
Activity [15]: Active
Drug metabolism [16]: Metabolite_Detected
Activity [17]: Non-Toxic
Activity [18]: Non-Toxic
Activity [19]: Active
Activity [20]: Non-Toxic
half-life [21]: 1.3 h
remaining at 1 h, 50 µM [22]: 73.7%
CL/F [23]: 17 L/h/kg
Activity [24]: Non-Toxic
viability at 10 µM [25]: 93.6%
Activity [26]: Non-Toxic
Activity [27]: Non-Toxic
inhibition [28]: inactive
Activity [29]: Non-Toxic
Activity [30]: Non-Toxic
inhibition [31]: inactive
